The structures appear in SMILES notation. Activity calls are given as the source filed them. The rule behind the calls is not given here.

The test system of series [1] is Mesenchymal stem cells. Nature of the series: Induction of osteogenesis differentiation in human Mesenchymal stem cells at 1 uM incubated for 21 days by Alizarin Red S staining-based microscopic analysis. The series is classed as functional, cell-based. The conditions noted are these: time 21.0 day.
Series [2] relates to Mesenchymal stem cells. Nature of the series: Induction of adipogenesis differentiation in human Mesenchymal stem cells at 1 uM incubated for 21 days by […] staining-based microscopic analysis. The class given is functional, cell-based. The conditions noted are these: time 21.0 day.
The subject of series [3] is Mesenchymal stem cells. In words: Induction of adipogenesis differentiation in human Mesenchymal stem cells at 10 uM incubated for 21 days by […] staining-based microscopic analysis. The class given is functional, cell-based. The conditions noted are these: time 21.0 day.
Series [4] relates to Mesenchymal stem cells. In words: Induction of adipogenesis differentiation in human Mesenchymal stem cells at 20 uM incubated for 21 days by […] staining-based microscopic analysis. The conditions noted are these: time 21.0 day. The series is classed as functional, cell-based.
For series [5], the system named is Mesenchymal stem cells. In words: Induction of osteogenesis differentiation in human Mesenchymal stem cells at 10 uM incubated for 21 days by Alizarin Red S staining-based microscopic analysis. The following applies: time 21.0 day. The class given is functional, cell-based.
Series [6] deals with Mesenchymal stem cells. In words: Induction of osteogenesis differentiation in human Mesenchymal stem cells at 20 uM incubated for 21 days by Alizarin Red S staining-based microscopic analysis. The series is classed as functional, cell-based. The conditions noted are these: time 21.0 day.
For series [7], the target named is T1, Peroxisome proliferator-activated receptor alpha (Homo sapiens, UniProt Q07869).
T1 sequence (Q07869 whole entry): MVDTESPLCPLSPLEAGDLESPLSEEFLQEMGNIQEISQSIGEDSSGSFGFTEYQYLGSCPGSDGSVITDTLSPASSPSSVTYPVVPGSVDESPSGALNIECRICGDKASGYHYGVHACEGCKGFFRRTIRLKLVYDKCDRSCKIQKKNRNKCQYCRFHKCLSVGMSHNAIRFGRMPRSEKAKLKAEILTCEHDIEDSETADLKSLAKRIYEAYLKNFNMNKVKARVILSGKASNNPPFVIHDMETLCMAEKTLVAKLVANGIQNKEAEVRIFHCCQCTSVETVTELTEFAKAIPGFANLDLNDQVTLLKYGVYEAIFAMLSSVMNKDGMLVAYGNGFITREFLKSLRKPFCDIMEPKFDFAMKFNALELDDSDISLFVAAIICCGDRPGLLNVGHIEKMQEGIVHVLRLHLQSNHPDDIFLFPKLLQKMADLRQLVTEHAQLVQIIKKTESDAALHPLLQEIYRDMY
In words: Agonist activity at human PPARalpha transfected in COS-7 cells assessed luciferase activity measured after 24 hrs by cell based luciferase transactivation assay. The following applies: read-out: EC50. A digest of the protocol: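 Transient transfection of COS-7 cells with human PPARα, PPARγ or PPARδ plus luciferase reporter; constitutive Renilla luciferase also read. Three or more independent experiments in triplicate (N ≥ 9).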

Series [8] concerns the target T2, Peroxisome proliferator-activated receptor delta (Homo sapiens, UniProt Q03181).
T2 sequence (Q03181 whole entry): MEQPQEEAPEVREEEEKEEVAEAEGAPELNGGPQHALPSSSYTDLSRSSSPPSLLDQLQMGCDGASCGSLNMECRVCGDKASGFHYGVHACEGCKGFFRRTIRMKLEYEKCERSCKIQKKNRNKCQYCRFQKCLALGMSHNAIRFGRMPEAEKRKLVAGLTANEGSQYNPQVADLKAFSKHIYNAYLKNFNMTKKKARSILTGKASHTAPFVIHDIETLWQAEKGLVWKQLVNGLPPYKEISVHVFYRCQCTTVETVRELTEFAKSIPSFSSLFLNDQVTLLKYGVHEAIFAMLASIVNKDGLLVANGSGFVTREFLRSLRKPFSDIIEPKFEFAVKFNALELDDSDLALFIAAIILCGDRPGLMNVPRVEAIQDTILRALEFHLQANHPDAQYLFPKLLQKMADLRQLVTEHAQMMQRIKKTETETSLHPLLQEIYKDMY
In words: Agonist activity at human PPARdelta transfected in COS-7 cells assessed luciferase activity measured after 24 hrs by cell based luciferase transactivation assay.

The target in series [9] is T3, Peroxisome proliferator-activated receptor gamma (Homo sapiens, UniProt P37231).
T3 sequence (P37231 whole entry): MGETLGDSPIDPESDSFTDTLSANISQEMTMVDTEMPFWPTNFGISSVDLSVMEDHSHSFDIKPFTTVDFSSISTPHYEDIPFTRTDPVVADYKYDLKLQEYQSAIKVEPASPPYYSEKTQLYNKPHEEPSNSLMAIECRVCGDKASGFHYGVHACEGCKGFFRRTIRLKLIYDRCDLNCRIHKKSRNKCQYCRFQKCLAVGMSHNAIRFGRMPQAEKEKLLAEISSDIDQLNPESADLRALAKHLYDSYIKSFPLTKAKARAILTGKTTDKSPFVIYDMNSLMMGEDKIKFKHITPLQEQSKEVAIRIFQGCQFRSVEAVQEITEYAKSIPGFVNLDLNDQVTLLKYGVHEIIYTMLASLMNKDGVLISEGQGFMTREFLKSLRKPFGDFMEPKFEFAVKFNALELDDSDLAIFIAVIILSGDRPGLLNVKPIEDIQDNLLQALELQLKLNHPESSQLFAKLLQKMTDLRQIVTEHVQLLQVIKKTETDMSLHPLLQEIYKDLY
Nature of the series: Agonist activity at human PPARgamma transfected in COS-7 cells assessed luciferase activity measured after 24 hrs by cell based luciferase transactivation assay.

The target in series [10] is T4, Peroxisome proliferator-activated receptor alpha (Homo sapiens) (UniProt Q07869).
T4 sequence (whole entry): T1 sequence (Q07869 whole entry)
In words: Agonist activity at human PPARalpha transfected in COS-7 cells assessed maximum luciferase activity measured after 24 hrs by cell based luciferase transactivation assay relative to gemfibrozil. The conditions noted are these: filed as agonist. A digest of the protocol:
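Transient transfection of COS-7 cells with human PPARα, PPARγ or PPARδ plus luciferase reporter; constitutive Renilla luciferase also read. […] Three or more independent experiments in triplicate (N ≥ 9).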

Series [11] concerns Mus musculus. In words: Antiosteoporotic activity against OVX-induced bone loss C57BL/6 mouse model assessed as increase in trabecular bone density at 10 mg/kg, po for 6 weeks by microcomputed tomography method relative to sham treated control. The series is classed as functional, organism-based. A digest of the protocol: (§1)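 Female C57BL/6 mice ovariectomized at 12 weeks of age; sham-operated group kept ovaries intact. After recovery, daily oral gavage of compound or vehicle for 6 weeks, sacrifice at 22 weeks of age. Distal femur trabecular structure analysed by micro-computed tomography, including bone volume/total volume, compared with sham mice; GW0742 as positive control.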

Series [12] relates to Mus musculus. Nature of the series: Antiosteoporotic activity against OVX-induced bone loss C57BL/6 mouse model assessed as increase in ratio of bone volume to total volume at 10 mg/kg, po for 6 weeks by microcomputed tomography method relative to sham treated control. The series is classed as functional, organism-based. A digest of the protocol:
as §1

Series [13] in a line: Glutathione reactivity at pH 7.4 assessed as compound remaining measured after 24 hrs by LC-MS/MS method. The following applies: pH 7.4, 24 h. The class given is physicochemical. A digest of the protocol:
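Substrate incubated in triplicate with 10-fold excess glutathione in pH 7.4 phosphate buffer containing 50% methanol at 25 °C for up to 24 h. Substrate loss followed at several time points by LC-MS/MS, which also confirmed the structure of glutathione conjugates.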

The nature of series [14]: Toxicity in OVX-induced bone loss C57BL/6 mouse model assessed as change in body weight at 10 mg/kg, po for 6 weeks. The series is classed as organism-based. The conditions noted are these: in vivo, 1008 h. The essentials: (§2)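 OVX C57BL/6 females (surgery at 12 weeks, sham controls) dosed daily by oral gavage for 6 weeks. Gross toxicity monitored during dosing as weight, behaviour, eating and other habits versus controls.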

The nature of series [15]: Toxicity in OVX-induced bone loss C57BL/6 mouse model assessed as change in behaviour at 10 mg/kg, po for 6 weeks. The series is classed as organism-based. The conditions noted are these: in vivo, 1008 h. The essentials:
as §2

A short description of series [16]: Toxicity in OVX-induced bone loss C57BL/6 mouse model assessed as change in eating at 10 mg/kg, po for 6 weeks. The following applies: in vivo, 1008 h. The class given is organism-based. A digest of the protocol: as §2
Series [17] relates to Mus musculus. In words: Antiosteoporotic activity against OVX-induced bone loss C57BL/6 mouse model assessed as increase in microarchitectures at 10 mg/kg, po for 6 weeks by microcomputed tomography method relative to sham treated control. The class given is functional, organism-based. A digest of the protocol:
as §1

Series [18] has as its system Mesenchymal stem cells. In words: Cytotoxicity against human Mesenchymal stem cells expressing human PPARdelta assessed as morphological changes at 50 uM by microscopy analysis. The series is classed as cell-based.
Series [19] relates to COS-7 (Chlorocebus aethiops). In words: Cytotoxicity against COS-7 cells expressing human PPARdelta assessed as morphological changes at lower concentration by microscopy analysis. The following applies: monkey.

In general, EC50 refers to the concentration giving half of the maximal effect. On to `Cc1nc(-c2ccc(C(F)(F)F)c(F)c2)sc1COc1ccc(/C=C/C(=O)O)cc1`, for which the result with Mesenchymal stem cells [1], in the series with Mesenchymal stem cells [3], in the series with Mesenchymal stem cells [5], in the series on Mesenchymal stem cells [6], in the series on Mus musculus [11] and in the series on Mus musculus [12] was Active. In addition, the outcome in the series on Mesenchymal stem cells [2] and in the series on Mesenchymal stem cells [4] was inactive. Besides, the EC50 in series [7] turned out to be 51.3 µM; in [8] it was 0.0959 µM; in series [9] (read-out: EC50) it was 13.2 µM. Also, the Emax in series [10] was determined as 346%. The Stability entry in series [13] is given as “Stable”. Also, the Activity entry in series [14], in [15] and in [16] was “Toxic” in each case.
Consider `Cc1nc(-c2ccc(C(F)(F)F)cc2)sc1CNc1ccc(/C=C/C(=O)O)cc1`, for which the outcome with Mesenchymal stem cells [1], in the series with Mesenchymal stem cells [3], in the series on Mesenchymal stem cells [4], in the series with Mesenchymal stem cells [5] and with Mesenchymal stem cells [6] was Active. For the same compound, the result in the series on Mesenchymal stem cells [2] was inactive. Moreover, the figures for the concentration for a half-maximal effect (EC50) in series [7] and in [8] were 6.01 µM and 1.22 µM, respectively. Also, the Emax in series [10] amounted to 377%.
`Cc1nc(-c2ccc(C(F)(F)F)cc2)sc1CSc1ccc(/C=C/C(=O)O)cc1`: the result in the series with Mesenchymal stem cells [1] and with Mesenchymal stem cells [5] was Active. The outcome with Mesenchymal stem cells [2] and in the series with Mesenchymal stem cells [3] was inactive. Besides, the results for the EC50 in series [7], in series [8] and in series [9] (read-out: EC50) were 17.7 µM, 0.535 µM and 17 µM, respectively. In series [10], the Emax is 338%.
With `Cc1nc(-c2ccc(C(F)(F)F)cc2)sc1CN(C)c1ccc(/C=C/C(=O)O)cc1`, the result in the series on Mesenchymal stem cells [1], in the series with Mesenchymal stem cells [3], in the series with Mesenchymal stem cells [4], in the series with Mesenchymal stem cells [5], in the series with Mesenchymal stem cells [6] and with Mus musculus [11] was Active. Moreover, the outcome with Mus musculus [12] and in the series with Mus musculus [17] was Active. For the same compound, the result in the series on Mesenchymal stem cells [2] was inactive. Moreover, the EC50 came out at 0.947 µM in [7], 0.199 µM in series [8] and 24.7 µM in series [9] (read-out: EC50). Also, the Emax in series [10] is 44%. In addition, the Stability result in series [13] is given as “Stable”. The Activity result is “Toxic” with Mesenchymal stem cells [18]; “Toxic” in series [14]; “Toxic” in [15]; “Toxic” in series [16]; “Non-Toxic” in series [19].
On to `Cc1nc(-c2ccc(C(F)(F)F)cc2)sc1COc1ccc(/C=C/C(=O)O)cc1`, for which the result in the series on Mesenchymal stem cells [1] and in the series with Mesenchymal stem cells [2] was Active. Further, the half-maximal effective concentration (EC50) was 2.23 µM in series [7], 0.274 µM in series [8] and “Not Active” in series [9] (cos-7). For the same compound, the Emax in series [10] amounted to 135%. Moreover, the Activity entry is on record as “Toxic” in the series on Mesenchymal stem cells [18] and “Non-Toxic” in series [19].

The values are drawn from ChEMBL document CHEMBL5032493, “Synthesis and Evaluation of PPARδ Agonists That Promote Osteogenesis in a Human Mesenchymal Stem Cell Culture and in a Mouse Model of Human Osteoporosis” (J Med Chem, 2021).
